Experimental data taken from ChEMBL document CHEMBL3400013, “Synthesis and biological activity evaluation of hydrazone derivatives based on a Tröger's base skeleton” (Bioorg Med Chem, 2015).
The source made the active and inactive calls. The rule behind the calls is not given here.

Key:
[1] = Cytostatic activity against human CEM-DNR cells after 72 hrs by MTT assay; format: functional, cell-based
Summary of the method: (§1)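 Cells were seeded at 25,000–30,000 per well and pre-incubated for 24 h at 37°C in 5% CO2. Four-fold compound dilutions were added in duplicate and incubated for 72 h. MTT was added for 1–4 h, and formazan was dissolved in 10% aq SDS (pH 5.5) overnight at 37°C. OD was read at 540 nm. IC50 came from dose-response curves, mean ± SD of eight independent experiments.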

[2] = test system: Nucleic Acid; assay: Binding affinity to DNA (unknown origin) assessed as DNA intercalation by UV-visible spectrophotometry in presence of Co2+; format: nucleic-acid assay
[3] = Cytostatic activity against human HCT116 cells after 72 hrs by MTT assay; format: functional, cell-based; conditions: HCT-116, 72 h; summary of the method: as §1
[4] = test system: Enterococcus faecalis; assay: Antimicrobial activity against Enterococcus faecalis CCM 4224 up to 200 uM after 24 to 48 hrs by broth microdilution method; format: functional, organism-based
[5] = test system: CCRF-CEM; assay: Cell cycle arrest in human CCRF-CEM cells assessed as accumulation at G2/M phase at IC50 after 24 hrs by propidium iodide staining-based flow cytometry; format: functional
Summary of the method: (§2)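 Cells were then fixed in 70% ethanol, washed in hypotonic citrate buffer, treated with RNase (50 µg/mL) and stained with propidium iodide. Flow cytometry used a 488 nm laser. Apoptosis was scored as the percentage of particles with propidium content below G0/G1.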

[6] = test system: Staphylococcus aureus; assay: Antimicrobial activity against methicillin-resistant Staphylococcus aureus MRSA 4591 up to 200 uM after 24 to 48 hrs by broth microdilution method; format: functional, organism-based
[7] = test system: Pseudomonas aeruginosa; assay: Antimicrobial activity against multidrug-resistant Pseudomonas aeruginosa A/16575 up to 200 uM after 24 to 48 hrs by broth microdilution method; format: functional, organism-based
[8] = test system: Staphylococcus aureus; assay: Antimicrobial activity against Staphylococcus aureus CCM 3953 up to 200 uM after 24 to 48 hrs by broth microdilution method; format: functional, organism-based
[9] = test system: Escherichia coli; assay: Antimicrobial activity against Escherichia coli CCM 3954 up to 200 uM after 24 to 48 hrs by broth microdilution method; format: functional, organism-based
[10] = test system: Candida parapsilosis; assay: Antifungal activity against Candida parapsilosis up to 200 uM after 24 to 48 hrs by broth microdilution method; format: functional, organism-based
[11] = test system: BJ; assay: Selectivity index, ratio of IC50 for human BJ cells to IC50 for human p53-/- HCT116 cells; format: functional
[12] = test system: CCRF-CEM; assay: Induction of apoptosis in human CCRF-CEM cells assessed as mitotic cells at IC50 after 24 hrs by pH3Ser10+ labeling-based flow cytometry; format: functional
[13] = test system: K562; assay: Selectivity index, ratio of IC50 for human MRC5 cells to IC50 for human K562 cells; format: functional
[14] = test system: Escherichia coli; assay: Antimicrobial activity against multidrug-resistant Escherichia coli C/16702 up to 200 uM after 24 to 48 hrs by broth microdilution method; format: functional, organism-based
[15] = test system: A549; assay: Selectivity index, ratio of IC50 for human MRC5 cells to IC50 for human A549 cells; format: functional
[16] = Metal chelating activity of the compound assessed as formation of Cu2+ complex by UV-vis spectrometry; format: physicochemical
[17] = test system: CCRF-CEM; assay: Induction of apoptosis in human CCRF-CEM cells assessed as inhibition of RNA synthesis at 5 times IC50 after 24 hrs by propidium iodide/BrU staining by flow cytometry; format: functional; design: scale not given: the % may be the effect or the level left
[18] = test system: Staphylococcus haemolyticus; assay: Antimicrobial activity against methicillin-resistant Staphylococcus haemolyticus A1/16568 up to 200 uM after 24 to 48 hrs by broth microdilution method; format: functional, organism-based
[19] = test system: HCT-116; assay: Selectivity index, ratio of IC50 for human MRC5 cells to IC50 for human p53-/- HCT116 cells; format: functional
[20] = Metal chelating activity of the compound assessed as formation of Co2+ complex by UV-vis spectrometry; format: physicochemical
[21] = Cytostatic activity against human p53-/- HCT116 cells after 72 hrs by MTT assay; format: functional, cell-based; conditions: HCT-116, 72 h; summary of the method: as §1
[22] = test system: CCRF-CEM; assay: Cell cycle arrest in human CCRF-CEM cells assessed as accumulation at S phase at IC50 after 24 hrs by propidium iodide staining-based flow cytometry; format: functional; summary of the method: as §2
[23] = Metal chelating activity of the compound assessed as formation of Fe3+ complex by UV-vis spectrometry; format: physicochemical
[24] = test system: CCRF-CEM; assay: Induction of apoptosis in human CCRF-CEM cells assessed as apoptotic cells at 5 times IC50 after 24 hrs by propidium iodide staining-based flow cytometry; format: functional; summary of the method: as §2
[25] = test system: K562; assay: Cytostatic activity against human K562 cells after 72 hrs by MTT assay; format: functional, cell-based; conditions: K562, 72 h; summary of the method: as §1
[26] = Metal chelating activity of the compound assessed as formation of Cr3+ complex by UV-vis spectrometry; format: physicochemical
[27] = Metal chelating activity of the compound assessed as formation of Mn2+ complex by UV-vis spectrometry; format: physicochemical
[28] = test system: Nucleic Acid; assay: Binding affinity to DNA (unknown origin) assessed as DNA intercalation by UV-visible spectrophotometry in presence of Cu2+; format: nucleic-acid assay
[29] = test system: A549; assay: Selectivity index, ratio of IC50 for human BJ cells to IC50 for human A549 cells; format: functional
[30] = test system: CCRF-CEM; assay: Cell cycle arrest in human CCRF-CEM cells assessed as accumulation at G0/G1 phase at 5 times IC50 after 24 hrs by propidium iodide staining-based flow cytometry; format: functional; summary of the method: as §2
[31] = test system: BJ; assay: Selectivity index, ratio of IC50 for human BJ cells to IC50 for human CCRF-CEM cells; format: functional; conditions: pooled result: one value given for 2 cell lines, strains, targets or settings
[32] = test system: Pseudomonas aeruginosa; assay: Antimicrobial activity against Pseudomonas aeruginosa CCM 395 up to 200 uM after 24 to 48 hrs by broth microdilution method; format: functional, organism-based
[33] = test system: CCRF-CEM; assay: Cell cycle arrest in human CCRF-CEM cells assessed as accumulation at G2/M phase at 5 times IC50 after 24 hrs by propidium iodide staining-based flow cytometry; format: functional; summary of the method: as §2
[34] = Metal chelating activity of the compound assessed as formation of Fe2+ complex by UV-vis spectrometry; format: physicochemical
[35] = test system: CCRF-CEM; assay: Induction of apoptosis in human CCRF-CEM cells assessed as mitotic cells at 5 times IC50 after 24 hrs by pH3Ser10+ labeling-based flow cytometry; format: functional
[36] = test system: BJ; assay: Selectivity index, ratio of IC50 for human BJ cells to IC50 for human K562-TAX cells; format: functional
[37] = test system: CCRF-CEM; assay: Induction of apoptosis in human CCRF-CEM cells assessed as apoptotic cells at IC50 after 24 hrs by propidium iodide staining-based flow cytometry; format: functional; summary of the method: as §2
[38] = test system: CCRF-CEM; assay: Induction of apoptosis in human CCRF-CEM cells assessed as inhibition of DNA synthesis at 5 times IC50 after 24 hrs by propidium iodide/BrdU staining by flow cytometry; format: functional; design: scale not given: the % may be the effect or the level left
[39] = test system: BJ; assay: Selectivity index, ratio of IC50 for human BJ cells to IC50 for human HCT116 cells; format: functional
[40] = Metal chelating activity of the compound assessed as formation of Zn2+ complex by UV-vis spectrometry; format: physicochemical
[41] = Metal chelating activity of the compound assessed as formation of Mg2+ complex by UV-vis spectrometry; format: physicochemical
[42] = test system: HCT-116; assay: Selectivity index, ratio of IC50 for human MRC5 cells to IC50 for human HCT116 cells; format: functional
[43] = test system: Nucleic Acid; assay: Binding affinity to DNA (unknown origin) assessed as DNA intercalation by UV-visible spectrophotometry in presence of Fe3+; format: nucleic-acid assay

## O=C(N/N=C/c1cc(F)ccc1O)c1ccc2c3c(ccc2c1)N1Cc2c(ccc4cc(C(=O)N/N=C/c5cc(F)ccc5O)ccc24)N(C3)C1
[1]
  IC50: 4.25 µM
[2]
  Activity: Active
[3]
  IC50: 640 nM
[4]
  Activity: inactive
[5]
  Activity: 13.05%
[6]
  Activity: inactive
[7]
  Activity: inactive
[8]
  Activity: inactive
[9]
  Activity: inactive
[10]
  Activity: inactive
[11]
  Ratio IC50: 51
[12]
  Activity: 0.3%
[13]
  Ratio IC50: 18.1
[14]
  Activity: inactive
[15]
  Ratio IC50: 33.6
[16]
  Activity: Active
[17]
  Activity: 4.37%
[18]
  Activity: inactive
[19]
  Ratio IC50: 51
[20]
  Activity: Active
[21]
  IC50: 810 nM
[22]
  Activity: 55.45%
[23]
  Activity: Active
[24]
  Activity: 58.01%
[25]
  IC50: 2300 nM
[26]
  Activity: Not Active
[27]
  Activity: Not Active
[28]
  Activity: Active
[29]
  Ratio IC50: 33.6
[30]
  Activity: 41.1%
[31]
  Ratio IC50: 26.3
[32]
  Activity: inactive
[33]
  Activity: 16.49%
[34]
  Activity: Not Active
[35]
  Activity: 0.15%
[36]
  Ratio IC50: 17.6
[37]
  Activity: 40.42%
[38]
  Activity: 1.54%
[39]
  Ratio IC50: 64.9
[40]
  Activity: Active
[41]
  Activity: Not Active
[42]
  Ratio IC50: 64.9
[43]
  Activity: Active

## COC(=O)c1ccc(O)c(/C=N/NC(=O)c2ccc3c4c(ccc3c2)N2Cc3c(ccc5cc(C(=O)N/N=C/c6cc(C(=O)OC)ccc6O)ccc35)N(C4)C2)c1
[1]
  IC50: 28.2 µM
[2]
  Activity: Active
[3]
  IC50: 10300 nM
[4]
  Activity: inactive
[5]
  Activity: 12.83%
[6]
  Activity: inactive
[7]
  Activity: inactive
[8]
  Activity: inactive
[9]
  Activity: inactive
[10]
  Activity: inactive
[11]
  Ratio IC50: 9.7
[12]
  Activity: 1.19%
[13]
  Ratio IC50: 9.4
[14]
  Activity: inactive
[15]
  Ratio IC50: 7.7
[16]
  Activity: Active
[17]
  Activity: 21.03%
[18]
  Activity: inactive
[19]
  Ratio IC50: 9.7
[20]
  Activity: Active
[21]
  IC50: 9470 nM
[22]
  Activity: 38.54%
[23]
  Activity: Active
[24]
  Activity: 14.56%
[25]
  IC50: 9760 nM
[26]
  Activity: Not Active
[27]
  Activity: Not Active
[28]
  Activity: Active
[29]
  Ratio IC50: 7.7
[30]
  Activity: 31.26%
[31]
  Ratio IC50: 16.3
[32]
  Activity: inactive
[33]
  Activity: 13.26%
[34]
  Activity: Not Active
[35]
  Activity: 0.86%
[36]
  Ratio IC50: 4.3
[37]
  Activity: 12.85%
[38]
  Activity: 54.61%
[39]
  Ratio IC50: 8.9
[40]
  Activity: Active
[41]
  Activity: Not Active
[42]
  Ratio IC50: 8.9
[43]
  Activity: Active

## O=C(N/N=C/c1ccccc1O)c1ccc2c3c(ccc2c1)N1Cc2c(ccc4cc(C(=O)N/N=C/c5ccccc5O)ccc24)N(C3)C1
[1]
  IC50: 4.25 µM
[2]
  Activity: Active
[3]
  IC50: 390 nM
[4]
  Activity: inactive
[5]
  Activity: 19.09%
[6]
  Activity: inactive
[7]
  Activity: inactive
[8]
  Activity: inactive
[9]
  Activity: inactive
[10]
  Activity: inactive
[11]
  Ratio IC50: 1.7
[12]
  Activity: 0.62%
[13]
  Ratio IC50: 0.6
[14]
  Activity: inactive
[15]
  Ratio IC50: 0.3
[16]
  Activity: Active
[17]
  Activity: 83.92%
[18]
  Activity: inactive
[19]
  Ratio IC50: 1.7
[20]
  Activity: Active
[21]
  IC50: 190 nM
[22]
  Activity: 50.31%
[23]
  Activity: Active
[24]
  Activity: 50.23%
[25]
  IC50: 580 nM
[26]
  Activity: Not Active
[27]
  Activity: Not Active
[28]
  Activity: Active
[29]
  Ratio IC50: 0.3
[30]
  Activity: 43.33%
[31]
  Ratio IC50: 0.9
[32]
  Activity: inactive
[33]
  Activity: 18.92%
[34]
  Activity: Not Active
[35]
  Activity: 0.01%
[36]
  Ratio IC50: 0.4
[37]
  Activity: 18.07%
[38]
  Activity: 5.94%
[39]
  Ratio IC50: 0.8
[40]
  Activity: Active
[41]
  Activity: Not Active
[42]
  Ratio IC50: 0.8
[43]
  Activity: Active
